M5 PAM: human M5 muscarinic receptor positive allosteric modulators, primary screen, CHO-K1 cells, Fluo-8 calcium fluorescence | CHO-K1 hM5, ACh EC20 PAM; 0% = ACh EC20, 100% = ACh EC100 | activation, % at 3 µM | AID 624038, 2012 | 360,000 compounds, 0.3% hits | Muscarinic acetylcholine receptor M5 (Homo sapiens), P08912;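 active means activation above the run cutoff, the mean activation of all test compounds plus 3 SD, cut at about 18% in these data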
Target sequence (P08912 whole entry, looked up): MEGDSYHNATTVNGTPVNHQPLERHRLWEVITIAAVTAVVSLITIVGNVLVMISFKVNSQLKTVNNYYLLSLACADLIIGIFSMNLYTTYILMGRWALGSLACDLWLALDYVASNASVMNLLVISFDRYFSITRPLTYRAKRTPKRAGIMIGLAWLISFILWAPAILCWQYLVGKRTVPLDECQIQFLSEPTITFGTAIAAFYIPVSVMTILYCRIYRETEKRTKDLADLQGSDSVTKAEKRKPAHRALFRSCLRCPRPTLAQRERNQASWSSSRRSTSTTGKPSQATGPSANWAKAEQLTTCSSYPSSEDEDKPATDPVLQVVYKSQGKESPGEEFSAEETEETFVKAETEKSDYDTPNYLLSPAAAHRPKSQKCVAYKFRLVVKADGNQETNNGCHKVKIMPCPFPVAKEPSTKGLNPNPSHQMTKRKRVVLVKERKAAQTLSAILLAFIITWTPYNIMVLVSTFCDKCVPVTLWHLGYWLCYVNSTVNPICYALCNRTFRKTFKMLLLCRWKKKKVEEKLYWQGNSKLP
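System – CHO-K1 hM5 cells · Compound – 3 µM, single dose · Incubation – compound preincubation 140 s before EC20 acetylcholine addition · Technique – Fluo-8 calcium fluorescence · Measure – Max/basal fluorescence ratio as % of EC20–EC100 ACh window · Benchmarks – low control EC20 acetylcholine (0%), high control EC100 acetylcholine (100%) · Replication – singlicate, one well per test compound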
M4 PAM: human M4 muscarinic receptor positive allosteric modulators, primary screen, CHO-K1 cells, Fluo-8 calcium fluorescence; Muscarinic acetylcholine receptor M4 (Homo sapiens), P08173; CHO-K1 hM4/Gqi5, ACh EC20; 0% = ACh EC20, 100% = maximal ACh; activation, % at 3 µM; 360,000 compounds, 0.4% hits; AID 624126, 2012;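 active means activation above its plate's cutoff, the mean activation of sample wells plus 3 SD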
CHRM4 agonist: human M4 muscarinic receptor agonists, primary screen, CHO-K1 cells, Fluo-8 calcium fluorescence; Muscarinic acetylcholine receptor M4 (Homo sapiens), P08173; CHO-K1 hM4/Gqi5; vehicle 0%, full acetylcholine response 100%; activation, % at 3 µM; 360,000 compounds, 0.14% hits; AID 624127, 2012;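 active means activation above the run mean over all test wells plus 3 SD, cut at about 32% in these data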;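 further: peak over basal fluorescence ratio per well then scaled between controls; 0% = DMSO wells and 100% = acetylcholine at EC100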
CHRM5 agonist: human M5 muscarinic receptor agonists, primary screen, CHO-K1 cells, Fluo-8 calcium fluorescence; Muscarinic acetylcholine receptor M5 (Homo sapiens), P08912; activation, % at 3 µM; CHO-K1 hM5 cells; 0% DMSO wells, 100% maximal acetylcholine response; 360,000 compounds, 0.19% hits;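 active means activation above the run's mean over test compounds plus 3 SD, cut at about 23% in these data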;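 further: signal is peak over basal fluorescence ratio across the kinetic read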
M5 antag: human M5 muscarinic receptor antagonists, primary screen, CHO cells, Fluo-8 calcium fluorescence | AID 624040, 2012 | inhibition, % at 3 µM | CHO-hM5 cells, ACh EC80 | Muscarinic acetylcholine receptor M5 (Homo sapiens), P08912 | 360,000 compounds, 0.59% hits;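 active means inhibition above a per-plate cutoff, the mean of that plate's test compounds plus 3 SD, cut at about 27% in these data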;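 further: 0% = acetylcholine EC80 with DMSO and 100% = DMSO without agonist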
M4 antag: human M4 muscarinic receptor antagonists, primary screen, CHO cells, Fluo-8 calcium fluorescence | Muscarinic acetylcholine receptor M4 (Homo sapiens), P08173 | CHO-hM4 cells, ACh EC80 | inhibition, % at 3 µM | 360,000 compounds, 0.73% hits | AID 624125, 2012;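 active means inhibition above its plate's cutoff, the mean inhibition of sample wells plus 3 SD, cut at about 27% in these data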;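 further: 0% = acetylcholine EC80 with DMSO and 100% = DMSO without agonist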
Numbers without * were called inactive. Rows were chosen to be rich in hits. Some 1.8% of all compounds tested hit in one or more screens of this group.

SMILES	M5 PAM	M4 PAM	CHRM4 agonist	CHRM5 agonist	M5 antag	M4 antag
CCOc1ccc(S(=O)(=O)N(C)c2ccc(OCC(=O)Nc3nc(-c4cc(OC)ccc4OC)cs3)cc2)cc1	0	30*	0	3	10	-7
COc1ccc(C2c3ccc4ccccc4c3Oc3ncn(CCN(C)C)c(=N)c32)cc1 (stereo unspecified)	-5	-4	3	-4	9	7
CC(=O)Nc1sc(C)c(C)c1C(=O)OCC(=O)N(CC(C)C)c1c(N)n(Cc2ccccc2)c(=O)[nH]c1=O	-4	1	1	1	3	-16
O=C(Nc1ccccc1Cl)N1CCCN(c2nc(-c3ccccc3)ns2)CC1	-29	-38	14	2	16	-1
Cc1cc(C)n(-c2nc(Nc3ccccc3C(F)(F)F)nc(-n3nc(C)cc3C)n2)n1	-16	-11	28	1	30*	15
COc1ccc(-c2[nH]ncc2Oc2ccccc2OC)c(O)c1	-3	19*	2	1	-2	-19
Cc1ccc(N2CCCn3c2cc(C)c(C#N)c3=O)cc1C	3	9	0	0	5	-2
O=C(CCCN1CCN(c2ccccc2)CC1)c1ccc(F)cc1	0	0	2	-3	-3	-19
CCCCCC(=O)Nc1cccc(C2=NOC3(C2)C[C@H](C(N)=O)N(C(=O)c2ccccc2C(=O)c2ccccc2)C3)c1 (stereo partly specified)	4	5	1	2	4	-3
CCN(CC)CC#CCC(O)(c1ccccc1)c1ccc(Br)cc1 (stereo unspecified)	-17	-25	7	-8	11	30*
Cc1ccccc1Cn1c(C)c(C(=O)NCc2cccc(Cl)c2)sc1=O	-7	-6	6	1	6	-9
CCCNC(=O)C12CCC(C)(c3nc4cc(C)c(C)cc4nc31)C2(C)C (stereo unspecified)	25*	23*	-1	13	-3	-26
CC(C)OC(=O)N(C)C[C@@H]1OCc2cnnn2CCCC(=O)N([C@@H](C)CO)C[C@H]1C	7	5	1	0	-5	-9
O=C(C[C@@H]1C/C=C/CC[C@@H](Cc2ccc(F)cc2)C(=O)O[C@@H](c2ccccc2)CNC1=O)NCCO	-26	-4	10	1	31*	8
S=C(Nc1ccc(Cl)c(Cl)c1)NC1CCCCC1	-23	-10	18	3	29*	15
CCN(CC)S(=O)(=O)c1ccc(OCCNS(C)(=O)=O)cc1	-15	-7	2	-1	29*	-3
COc1ccccc1CCn1cc(C#N)c(=O)[nH]c1=O	0	-16	-2	-3	6	100*
CN(C)CC/C=C1/c2cc(F)ccc2CSc2ccc(F)cc21	-20	-37	1	-7	98*	84*
O=C(CSCc1ccc(C(=O)O)cc1)Nc1ccccc1	-6	1	0	-2	1	-4
CCN(CC)S(=O)(=O)c1ccc(C)c(NC(=O)CNc2cccc(S(=O)(=O)N3CCCC3)c2)c1	0	6	1	0	1	-15
O=C(CN1CCN(C(c2ccccc2)c2ccccc2)CC1)N1CCOCC1	-14	-16	2	-5	24	37*
CC(C)CCNc1nc(N)c([N+](=O)[O-])c(NCCO)n1	19*	19	1	19	-14	-12
CCN(CC)CCOC(c1ccccc1)c1ccc(C)cc1 (stereo unspecified)	-19	-17	2	-8	75*	43*
O=C(O)C1CCCCC1C(=O)NCc1ccc(Cl)c(Cl)c1 (stereo unspecified)	-1	7	1	-3	8	-5
Fc1ccccc1COc1ccc(Br)cc1CNCc1ccncc1	-22	-11	19	2	15	37*
SMILES	M5 PAM	M4 PAM	CHRM4 agonist	CHRM5 agonist	M5 antag	M4 antag
CSC(=Nc1ccccc1)N=C(SCc1ccccc1)N(C)C	-5	-12	14	-5	16	46*
CC(NC(=O)Cn1c(=O)[nH]c2ccsc2c1=O)C12CC3CC(CC(C3)C1)C2 (stereo unspecified)	1	19*	1	1	-3	0
CC[N+]1(C)CCC(=C2c3ccccc3CC(=O)c3sccc32)CC1 (stereo unspecified)	-17	-29	1	-7	99*	99*
Cc1ccc(S(=O)(=O)N2CCC(C(N)=O)CC2)cc1[N+](=O)[O-]	14	1	1	2	-3	-11
COc1ccc(C)cc1S(=O)(=O)N(C)CC(=O)N1CCCC1	10	-7	1	-1	-2	8
Nc1ccc(CCCC(=O)NCc2cccnc2)cc1	-2	-4	1	1	-3	-3
CC(C)(C)C(=O)Nc1ccc(C(=O)COC(=O)c2ccccn2)cc1	3	2	1	3	-8	0
Cc1cc(C)n(-c2ccc(C(=O)NCC(c3ccco3)N3CCCC3)cc2)n1 (stereo unspecified)	13	8	2	-8	-3	-8
COc1ccccc1CNc1ccc([N+](=O)[O-])cc1C	-15	-12	13	-5	33*	3
Nc1nc(N)c(N=O)c(Nc2ccc(Cl)c(Cl)c2)n1	-1	21	19	52*	2	-12
CN(C)CCC(=O)N1c2ccccc2Sc2ccc(Cl)cc21	-20	-24	0	-10	100*	96*
O=C(NCCCN1CCOCC1)NC1CCCCC1	2	16	0	-3	-10	-12
Nc1ccc2ccc(O)cc2c1	5	6	3	4	1	0
COc1cc(NS(=O)(=O)c2ccc(C)cc2)c2ncccc2c1	-1	0	1	-6	22	26
CC(O)(c1ccc(F)c(F)c1)c1nc(-c2cccc(C#N)c2)cs1 (stereo unspecified)	-10	-1	1	-3	-2	4
CC(C)Cn1[nH]c2c3c(ccc2c1=O)C(=O)c1ccccc1C3=O	3	7	0	-1	-3	-15
CCOC(=O)c1ccccc1NC(=O)CSc1nnnn1C	3	19*	0	-1	-7	0
COc1cc(/C=C2\S/C(=N/S(=O)(=O)c3ccc(C)cc3)NC2=O)c([N+](=O)[O-])cc1OC	7	4	0	-1	-5	13
